Results collected from several papers.
Compare with care: the assays were run in different laboratories.
Effect on: cell growth or viability

For Cc1c(Cl)c(=O)oc2cc(OCCCCSC#N)ccc12, the GI50 was 6.2 µM (HeLa; SRB).
The EC50 of Cc1nc(NC(=O)N2CCC[C@H]2C(N)=O)sc1-c1ccnc(C(C)(C)C(F)(F)F)c1 is reported as 29.4 µM (Detroit 562; ATP luminescence; 5 days).
The inhibition of CCC(=CCc1c(O)cc2c(c1O)C(=O)C[C@@H](c1ccccc1O)O2)CC is reported as 0.607% (HeLa; MTT; 15 µM, 48 h).
The GI50 of Cc1cc(=O)oc2cc(OCCCCSC#N)ccc12 is reported as 1.9 µM (HeLa; SRB).
CCOc1cccc(C(=O)CC(SCc2cccc(Br)c2)C(=O)O)c1 (stereo not shown) has an EC50 of 98 µM (U2OS; MTT; 48 h).
The GI50 of O=c1[nH]cc(F)c(=O)[nH]1 is reported as 4.4 µM (HeLa; SRB).
CCOc1ccc(C(=O)CC(SCc2ccc(Cl)cc2)C(=O)OC)cc1 (stereo not shown) has an EC50 of 15.7 µM (U2OS; MTT; 48 h).
For Cc1nc(Nc2ncc(C(=O)Nc3c(C)cccc3Cl)s2)cc(N2CC[C@H](O)C2)n1, the inhibition was 51% (P3HR-1; ATP luminescence; 10 µM, 72 h).
CCOc1ccc(-c2cc(C(=O)O)c(-c3ccc(Cl)cc3)o2)cc1 has an EC50 of 48 µM (U2OS; MTT; 48 h).
CCC(=CCc1c(O)cc2c(c1O)C(=O)CC(c1ccc(O)cc1)O2)CC (stereo in doubt) gave an inhibition of 0.607% (HeLa; MTT; 0.781 µM, 48 h).
